Converted amounts (≈) assume the structure as drawn.
How the values were obtained:
Clostridium perfringens = assay: In vitro antibacterial activity against Clostridium perfringens CP 3-1; assay type: functional
[1] = tested on: Peptoniphilus asaccharolyticus; assay: In vitro antibacterial activity was tested for Pepto asac PA 3-1; assay type: functional
Summary of the method: (§1)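 Microtitration (microdilution) MIC determination in μg/mL against a panel of Gram-positive, Gram-negative and anaerobic organisms. Values come from duplicate or triplicate experiments and are stated accurate to ±50%.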

Clostridioides difficile = assay: In vitro antibacterial activity was tested for Clostridium diff CD1-1; assay type: functional
Mus musculus [2] = species on record: Mus musculus; assay: (§2) Phototoxic skin reaction in depilated female CD-1 mice; assay type: toxicity, organism-based; settings: in vivo
Summary of the method: (§3)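 Female CD-1 mice, depilated, given a single oral or subcutaneous dose. UVA (320–400 nm) exposure for 3 h, starting 1 h post-dose. Initial doses were 30, 100 and 300 mg/kg. PTD50 (dose giving phototoxic skin reaction in 50% of mice) derived by probit method. First day of positive reaction and no-effect dose taken from raw data.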

Bacteroides fragilis = assay: In vitro antibacterial activity against Bacteroides fragilis BFA; assay type: functional; summary of the method: as §1
Cutibacterium acnes = assay: In vitro antibacterial activity was tested for Propion acnes PA5-1; assay type: functional; summary of the method: as §1
Mus musculus [3] = species on record: Mus musculus; assay: Phototoxic skin reaction in depilated female CD-1 mice.; assay type: functional; summary of the method: as §3
V79 = assay: Clonogenic cytotoxicity against Chinese hamster V-79 cells; assay type: functional, cell-based; settings: Cricetulus griseus
Streptococcus pyogenes = assay: In vitro antibacterial activity was tested for Streptococcus pyogenes C203; assay type: functional; summary of the method: as §1
Escherichia coli [4] = assay: In vitro antibacterial activity was tested for Escherichia coli H560; assay type: functional; summary of the method: as §1
Mus musculus [5] = species on record: Mus musculus; assay: as §2; assay type: functional; summary of the method: as §3
Streptococcus pneumoniae = assay: In vitro antibacterial activity was tested for Streptococcus pneumoniae SV-1; assay type: functional; summary of the method: as §1
Enterococcus faecalis = assay: In vitro antibacterial activity was tested for Streptococcus faecalis MGH-2; assay type: functional; summary of the method: as §1
Pseudomonas aeruginosa = assay: In vitro antibacterial activity was tested for Pseudomonas aeruginosa UI-18; assay type: functional; summary of the method: as §1
Staphylococcus aureus [6] = assay: In vitro antibacterial activity was tested for Staphylococcus aureus UC-76; assay type: functional; summary of the method: as §1
Staphylococcus aureus [7] = assay: In vitro antibacterial activity was tested for Staphylococcus aureus H228; assay type: functional; summary of the method: as §1
Providencia rettgeri = assay: In vitro antibacterial activity was tested for Providencia rettgeri H1771; assay type: functional; summary of the method: as §1
Klebsiella pneumoniae = assay: In vitro antibacterial activity was tested for Klebsiella pneumoniae MGH-2; assay type: functional; summary of the method: as §1
Escherichia coli [8] = assay: In vitro antibacterial activity was tested for Escherichia coli Vogel; assay type: functional; summary of the method: as §1
Enterobacter cloacae = assay: In vitro antibacterial activity was tested for Enterobacter cloacae HA2646; assay type: functional

| Compound | MIC (Clostridium perfringens) [µg/mL] | MIC [1] [µg/mL] | MIC (Clostridioides difficile) [µg/mL] | PTD50 (Mus musculus [2]) [mg] | MIC (Bacteroides fragilis) [µg/mL] | MIC (Cutibacterium acnes) [µg/mL] | No effect dose (Mus musculus [3]) [mg] | IC50 (V79) [µg/mL] | MIC (Streptococcus pyogenes) [µg/mL] | MIC (Escherichia coli [4]) [µg/mL] | No effect dose (Mus musculus [5]) [mg] | MIC (Streptococcus pneumoniae) [µg/mL] | MIC (Enterococcus faecalis) [µg/mL] | MIC (Pseudomonas aeruginosa) [µg/mL] | MIC (Staphylococcus aureus [6]) [ng/mL] | MIC (Staphylococcus aureus [7]) [µg/mL] | MIC (Providencia rettgeri) [µg/mL] | MIC (Klebsiella pneumoniae) [µg/mL] | MIC (Escherichia coli [8]) [µg/mL] | MIC (Enterobacter cloacae) [µg/mL] |
| --- | --- | --- | --- | --- | --- | --- | --- | --- | --- | --- | --- | --- | --- | --- | --- | --- | --- | --- | --- | --- |
| NC1CCCN(c2c(F)cc3c(=O)c(C(=O)O)cn(C4CC4)c3c2F)C1 (stereo unspecified) | 0.2 (≈ 0.55 µM) | 1.6 (≈ 4.4 µM) | 1.6 (≈ 4.4 µM) | 55 | 1.6 (≈ 4.4 µM) | 0.4 (≈ 1.1 µM) | 30 | – | – | – | – | – | – | – | – | – | – | – | – | – |
| NC1CCCN(c2cc3c(cc2F)c(=O)c(C(=O)O)cn3C2CC2)C1 (stereo unspecified) | – | – | – | > 100 | – | – | 100 | 560 (≈ 1620 µM) | – | – | – | – | – | – | – | – | – | – | – | – |
| COc1c(N2CC(C)NC(C)C2)c(F)cc2c(=O)c(C(=O)O)cn(C3CC3)c12 (stereo unspecified) | 0.4 (≈ 1.03 µM) | 0.8 (≈ 2.05 µM) | 3.1 (≈ 7.96 µM) | > 100 | 0.8 (≈ 2.05 µM) | 0.4 (≈ 1.03 µM) | – | – | 0.1 (≈ 0.257 µM) | 0.05 (≈ 0.128 µM) | 100 | 0.1 (≈ 0.257 µM) | 0.2 (≈ 0.514 µM) | 3.1 (≈ 7.96 µM) | 50 (≈ 0.128 µM) | 0.1 (≈ 0.257 µM) | 0.8 (≈ 2.05 µM) | 0.2 (≈ 0.514 µM) | 0.1 (≈ 0.257 µM) | 0.1 (≈ 0.257 µM) |
| CCOc1c(N2CCC(C)(CN)C2)c(F)cc2c(=O)c(C(=O)O)cn(C3CC3)c12 (stereo unspecified) | 0.8 (≈ 1.98 µM) | 0.8 (≈ 1.98 µM) | 3.1 (≈ 7.68 µM) | > 100 | 1.6 (≈ 3.97 µM) | 3.1 (≈ 7.68 µM) | 100 | 140 (≈ 347 µM) | 0.1 (≈ 0.248 µM) | 0.2 (≈ 0.496 µM) | – | 0.1 (≈ 0.248 µM) | 0.1 (≈ 0.248 µM) | 1.6 (≈ 3.97 µM) | 13 (≈ 0.0322 µM) | 0.05 (≈ 0.124 µM) | 0.8 (≈ 1.98 µM) | 0.4 (≈ 0.991 µM) | 0.2 (≈ 0.496 µM) | 0.2 (≈ 0.496 µM) |
| COc1c(N2CCC(C)(CN)C2)c(F)cc2c(=O)c(C(=O)O)cn(C3CC3)c12 (stereo unspecified) | 0.2 (≈ 0.514 µM) | 0.8 (≈ 2.05 µM) | 0.8 (≈ 2.05 µM) | > 100 | 0.4 (≈ 1.03 µM) | 0.4 (≈ 1.03 µM) | 100 | – | 0.013 (≈ 0.0334 µM) | 0.05 (≈ 0.128 µM) | – | 0.013 (≈ 0.0334 µM) | 0.025 (≈ 0.0642 µM) | 1.6 (≈ 4.11 µM) | 6 (≈ 0.0154 µM) | 0.025 (≈ 0.0642 µM) | 0.4 (≈ 1.03 µM) | 0.2 (≈ 0.514 µM) | 0.1 (≈ 0.257 µM) | 0.1 (≈ 0.257 µM) |
| COc1c(N2CCC(N)C2)c(F)c(N)c2c(=O)c(C(=O)O)cn(C3CC3)c12 (stereo unspecified) | 0.2 (≈ 0.531 µM) | 0.8 (≈ 2.13 µM) | 3.1 (≈ 8.24 µM) | > 100 | 1.6 (≈ 4.25 µM) | 0.8 (≈ 2.13 µM) | 100 | – | 0.1 (≈ 0.266 µM) | 0.025 (≈ 0.0664 µM) | – | 0.05 (≈ 0.133 µM) | 0.05 (≈ 0.133 µM) | 0.8 (≈ 2.13 µM) | 6 (≈ 0.0159 µM) | 0.05 (≈ 0.133 µM) | 0.2 (≈ 0.531 µM) | 0.1 (≈ 0.266 µM) | 0.025 (≈ 0.0664 µM) | 0.05 (≈ 0.133 µM) |
| COc1c(N2CCCC(N)C2)c(F)c(N)c2c(=O)c(C(=O)O)cn(C3CC3)c12 (stereo unspecified) | 0.2 (≈ 0.512 µM) | 0.8 (≈ 2.05 µM) | 1.6 (≈ 4.1 µM) | > 100 | 1.6 (≈ 4.1 µM) | 0.4 (≈ 1.02 µM) | 100 | 290 (≈ 743 µM) | 0.013 (≈ 0.0333 µM) | 0.05 (≈ 0.128 µM) | – | 0.006 (≈ 0.0154 µM) | 0.05 (≈ 0.128 µM) | 1.6 (≈ 4.1 µM) | 6 (≈ 0.0154 µM) | 0.025 (≈ 0.064 µM) | 0.4 (≈ 1.02 µM) | 0.2 (≈ 0.512 µM) | 0.1 (≈ 0.256 µM) | 0.1 (≈ 0.256 µM) |
| Nc1c(F)c(N2CCC(N)C2)c(F)c2c1c(=O)c(C(=O)O)cn2C1CC1 (stereo unspecified) | – | – | – | 52 | – | – | – | – | 0.025 (≈ 0.0686 µM) | 0.003 (≈ 0.00823 µM) | 30 | 0.006 (≈ 0.0165 µM) | 0.025 (≈ 0.0686 µM) | 0.05 (≈ 0.137 µM) | 6 (≈ 0.0165 µM) | 0.013 (≈ 0.0357 µM) | 0.025 (≈ 0.0686 µM) | 0.006 (≈ 0.0165 µM) | 0.006 (≈ 0.0165 µM) | 0.006 (≈ 0.0165 µM) |
| CC1(CN)CCN(c2nc3c(cc2F)c(=O)c(C(=O)O)cn3C2CC2)C1 (stereo unspecified) | 0.2 (≈ 0.555 µM) | 1.6 (≈ 4.44 µM) | 25 (≈ 69.4 µM) | > 300 | 6.3 (≈ 17.5 µM) | 1.6 (≈ 4.44 µM) | 300 | – | – | – | – | – | – | – | – | – | – | – | – | – |
| CC1(CN)CCN(c2cc3c(cc2F)c(=O)c(C(=O)O)cn3C2CC2)C1 (stereo unspecified) | 0.2 (≈ 0.556 µM) | 1.6 (≈ 4.45 µM) | 6.3 (≈ 17.5 µM) | > 100 | 6.3 (≈ 17.5 µM) | 1.6 (≈ 4.45 µM) | 100 | – | – | – | – | – | – | – | – | – | – | – | – | – |
| CCNCC1CCCN(c2c(F)cc3c(=O)c(C(=O)O)cn(C4CC4)c3c2OCC)C1 (stereo unspecified) | 0.4 (≈ 0.927 µM) | 0.4 (≈ 0.927 µM) | 3.1 (≈ 7.18 µM) | – | 3.1 (≈ 7.18 µM) | 3.1 (≈ 7.18 µM) | – | 460 (≈ 1070 µM) | 0.1 (≈ 0.232 µM) | 0.8 (≈ 1.85 µM) | – | 0.1 (≈ 0.232 µM) | 0.2 (≈ 0.463 µM) | > 3.1 | 50 (≈ 0.116 µM) | 0.2 (≈ 0.463 µM) | > 3.1 | 3.1 (≈ 7.18 µM) | 0.8 (≈ 1.85 µM) | 1.6 (≈ 3.71 µM) |

— ChEMBL document CHEMBL1128719, “The synthesis, structure-activity, and structure-side effect relationships of a series of 8-alkoxy- and 5-amino-8-alkoxyquinolone antibacterial agents” (J Med Chem, 1995)
